Values after ≈ are worked out from the molar mass of the structure shown.
What was measured:
[1] = molecular target: T1, Mitogen-activated protein kinase 14 (Homo sapiens, UniProt Q16539); experiment: Inhibition of unactive p38alpha
How it was run: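 Unactive p38α preincubated with compound, then activated by MKK6 and diluted into an MK2 plus substrate mixture (cascade format). IC50 is the mean of three experiments, SD <15%.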

[2] = molecular target: T1, Mitogen-activated protein kinase 14; experiment: Inhibition of active p38alpha
How it was run: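 Compound preincubated with active p38α; kinase activity then read by adding MK2 and its substrate (cascade format). IC50 is the mean of three experiments, SD <15%.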

[3] = molecular target: CYP2D6 (Homo sapiens, UniProt P10635); experiment: Inhibition of CYP2D6 at 3 uM; type: ADME
How it was run: (§1)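 Compound tested at 3 µM against a cocktail of CYP1A2, 2C9, 2D6 and 3A4; the result is given as % inhibition for each isoform.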

[4] = molecular target: CYP2C9 (Homo sapiens, UniProt P11712); experiment: Inhibition of CYP2C9 at 3 uM; type: ADME; how it was run: as §1
[5] = molecular target: hERG (KCNH2) (Homo sapiens, UniProt Q12809); experiment: Displacement of [3H]dofetilide from human ERG at 10 uM; details: probe [3H]dofetilide
[6] = Solubility of the compound in phosphate buffer at pH 6.5 by turbidimetric; type: physicochemical
How it was run: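 Kinetic solubility measured turbidimetrically in phosphate buffer at pH 6.5. The value is reported as a range between the minimum and maximum kinetic solubility, in µM.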

[7] = molecular target: T2, CYP1A2 (Homo sapiens, UniProt P05177); experiment: Inhibition of CYP1A2 at 3 uM; type: ADME; how it was run: as §1
T2 sequence (P05177 whole entry): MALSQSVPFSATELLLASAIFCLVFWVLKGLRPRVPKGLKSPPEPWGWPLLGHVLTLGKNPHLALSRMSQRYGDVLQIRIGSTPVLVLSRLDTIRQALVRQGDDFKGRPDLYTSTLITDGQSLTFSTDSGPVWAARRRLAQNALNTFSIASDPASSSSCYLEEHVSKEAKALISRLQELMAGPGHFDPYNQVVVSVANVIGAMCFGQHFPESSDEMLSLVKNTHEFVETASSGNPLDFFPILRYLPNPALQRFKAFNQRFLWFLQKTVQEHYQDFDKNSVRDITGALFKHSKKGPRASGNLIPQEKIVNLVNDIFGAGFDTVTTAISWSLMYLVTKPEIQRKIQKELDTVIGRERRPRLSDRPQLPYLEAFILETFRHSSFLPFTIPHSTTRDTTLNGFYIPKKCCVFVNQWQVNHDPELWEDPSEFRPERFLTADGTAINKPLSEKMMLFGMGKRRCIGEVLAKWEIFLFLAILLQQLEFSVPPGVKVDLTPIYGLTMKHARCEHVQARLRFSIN

[8] = molecular target: CYP3A4 (Homo sapiens, UniProt P08684); experiment: Inhibition of CYP3A4 at 3 uM; type: ADME; how it was run: as §1
[9] = Permeability of the compound by PAMPA method; type: ADME

Chain of CYP2D6 (P10635 whole entry, canonical isoform): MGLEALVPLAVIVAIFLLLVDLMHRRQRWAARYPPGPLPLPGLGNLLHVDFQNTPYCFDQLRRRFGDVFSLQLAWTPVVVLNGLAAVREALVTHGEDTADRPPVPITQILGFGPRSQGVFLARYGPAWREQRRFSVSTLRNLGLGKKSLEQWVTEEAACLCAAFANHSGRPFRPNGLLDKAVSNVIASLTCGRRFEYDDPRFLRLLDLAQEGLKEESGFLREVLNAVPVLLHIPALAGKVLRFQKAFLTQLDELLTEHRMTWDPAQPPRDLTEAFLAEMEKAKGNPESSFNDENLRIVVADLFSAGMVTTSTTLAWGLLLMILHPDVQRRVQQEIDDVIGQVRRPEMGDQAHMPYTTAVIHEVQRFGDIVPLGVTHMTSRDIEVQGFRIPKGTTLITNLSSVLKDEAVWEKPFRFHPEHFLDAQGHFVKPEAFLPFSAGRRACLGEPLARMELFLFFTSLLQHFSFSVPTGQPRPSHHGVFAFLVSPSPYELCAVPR
T1 sequence (Q16539 whole entry): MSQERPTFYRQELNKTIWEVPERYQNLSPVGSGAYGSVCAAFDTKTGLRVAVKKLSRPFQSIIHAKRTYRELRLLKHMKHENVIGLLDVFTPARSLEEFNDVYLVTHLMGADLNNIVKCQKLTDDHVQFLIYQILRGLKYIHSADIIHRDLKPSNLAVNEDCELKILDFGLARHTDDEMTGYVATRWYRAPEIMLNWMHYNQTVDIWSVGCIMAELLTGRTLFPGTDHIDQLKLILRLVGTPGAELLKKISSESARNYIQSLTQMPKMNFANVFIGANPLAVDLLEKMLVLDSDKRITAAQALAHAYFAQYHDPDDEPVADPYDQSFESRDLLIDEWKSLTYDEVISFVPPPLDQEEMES
Chain of hERG (KCNH2) (Q12809 whole entry): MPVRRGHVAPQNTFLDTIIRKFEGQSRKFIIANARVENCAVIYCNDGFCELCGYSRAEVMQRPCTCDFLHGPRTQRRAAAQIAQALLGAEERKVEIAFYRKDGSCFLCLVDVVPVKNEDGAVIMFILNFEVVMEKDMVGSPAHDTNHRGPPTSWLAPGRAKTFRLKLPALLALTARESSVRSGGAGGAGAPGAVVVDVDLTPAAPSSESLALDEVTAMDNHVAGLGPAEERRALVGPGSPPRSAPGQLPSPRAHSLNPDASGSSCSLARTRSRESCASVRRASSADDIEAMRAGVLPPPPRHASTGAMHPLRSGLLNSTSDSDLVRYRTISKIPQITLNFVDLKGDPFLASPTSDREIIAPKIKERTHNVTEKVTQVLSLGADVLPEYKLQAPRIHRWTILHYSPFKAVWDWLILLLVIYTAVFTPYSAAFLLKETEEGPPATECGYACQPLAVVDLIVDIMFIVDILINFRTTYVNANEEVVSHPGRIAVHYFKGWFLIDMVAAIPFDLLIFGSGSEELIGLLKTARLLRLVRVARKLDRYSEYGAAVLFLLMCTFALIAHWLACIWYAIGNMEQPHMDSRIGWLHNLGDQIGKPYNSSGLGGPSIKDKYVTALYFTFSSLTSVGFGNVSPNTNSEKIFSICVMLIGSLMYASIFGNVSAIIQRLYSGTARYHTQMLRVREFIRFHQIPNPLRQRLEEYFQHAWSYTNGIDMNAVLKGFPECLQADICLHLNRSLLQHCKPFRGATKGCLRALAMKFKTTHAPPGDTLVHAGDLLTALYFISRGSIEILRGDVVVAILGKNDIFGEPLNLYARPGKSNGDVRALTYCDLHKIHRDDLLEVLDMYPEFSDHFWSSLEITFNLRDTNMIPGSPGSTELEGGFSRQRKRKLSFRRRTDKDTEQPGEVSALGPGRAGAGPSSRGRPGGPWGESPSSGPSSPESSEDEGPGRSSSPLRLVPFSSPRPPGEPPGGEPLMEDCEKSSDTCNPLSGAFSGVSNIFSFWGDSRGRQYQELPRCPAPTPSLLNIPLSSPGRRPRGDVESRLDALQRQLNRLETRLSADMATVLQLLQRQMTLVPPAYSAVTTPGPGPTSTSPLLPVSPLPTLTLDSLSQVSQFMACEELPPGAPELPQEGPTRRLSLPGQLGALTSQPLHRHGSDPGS
Chain of CYP2C9 (P11712 whole entry): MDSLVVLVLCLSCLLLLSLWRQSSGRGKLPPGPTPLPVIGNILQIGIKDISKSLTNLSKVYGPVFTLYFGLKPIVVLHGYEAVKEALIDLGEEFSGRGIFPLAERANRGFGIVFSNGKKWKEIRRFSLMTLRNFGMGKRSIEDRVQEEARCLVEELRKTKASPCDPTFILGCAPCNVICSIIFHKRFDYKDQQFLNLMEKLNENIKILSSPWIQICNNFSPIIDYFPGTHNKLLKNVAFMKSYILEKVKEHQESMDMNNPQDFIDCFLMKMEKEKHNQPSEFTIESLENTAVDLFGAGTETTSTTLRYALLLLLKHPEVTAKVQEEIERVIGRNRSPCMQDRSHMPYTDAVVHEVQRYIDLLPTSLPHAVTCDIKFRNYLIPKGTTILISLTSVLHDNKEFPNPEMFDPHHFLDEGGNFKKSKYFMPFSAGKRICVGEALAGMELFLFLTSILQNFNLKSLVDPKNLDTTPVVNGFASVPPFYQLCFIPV
Chain of CYP3A4 (P08684 whole entry): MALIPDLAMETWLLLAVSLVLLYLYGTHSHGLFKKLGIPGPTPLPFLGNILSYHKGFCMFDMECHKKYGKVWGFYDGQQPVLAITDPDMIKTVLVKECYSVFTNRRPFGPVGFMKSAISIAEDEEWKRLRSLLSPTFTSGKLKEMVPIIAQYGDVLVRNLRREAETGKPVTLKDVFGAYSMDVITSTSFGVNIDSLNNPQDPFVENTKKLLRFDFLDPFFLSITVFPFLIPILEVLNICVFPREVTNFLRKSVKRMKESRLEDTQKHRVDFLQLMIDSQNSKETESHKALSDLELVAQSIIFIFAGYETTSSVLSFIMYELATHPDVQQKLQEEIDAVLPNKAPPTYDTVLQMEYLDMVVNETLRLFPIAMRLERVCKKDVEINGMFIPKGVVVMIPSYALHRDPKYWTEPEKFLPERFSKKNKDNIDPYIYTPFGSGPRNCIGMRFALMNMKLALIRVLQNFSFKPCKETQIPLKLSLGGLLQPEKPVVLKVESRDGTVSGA

Row | IC50 [1] | IC50 [2] | Structure (SMILES) | further results
1 | 185 nM | 599 nM | CC(C)(C)c1cc(NC(=O)Nc2ccccc2)n(-c2cccc(CNC(=O)CN3CCOC3=O)c2)n1 | 
2 | 168 nM | 480 nM | CC(=O)NC(C)C(=O)NCc1cccc(-n2nc(C(C)(C)C)cc2NC(=O)Nc2ccccc2)c1 (stereo not given) | 
3 | 169 nM | 441 nM | CC(C)(C)c1cc(NC(=O)Nc2ccccc2)n(-c2cccc(CNC(=O)CNC(=O)c3ccccc3)c2)n1 | 
4 | 5 nM | 6 nM | CC(C)(C)c1cc(NC(=O)Nc2cccc3ccccc23)n(-c2cccc(CNC(=O)CCC(=O)O)c2)n1 | 
5 | 51 nM | 205 nM | CC(C)(C)c1cc(NC(=O)Nc2ccccc2)n(-c2cccc(CNC(=O)CNC(=O)c3cccnc3)c2)n1 | 
6 | 211 nM | 1600 nM | CC(=O)NCC(=O)N(C)Cc1cccc(-n2nc(C(C)(C)C)cc2NC(=O)Nc2ccccc2)c1 | 
7 | 78.2 nM | 331 nM | Cc1cc(C)n(CC(=O)NCc2cccc(-n3nc(C(C)(C)C)cc3NC(=O)Nc3ccccc3)c2)n1 | 
8 | 108 nM | 649 nM | CC(C)(C)c1cc(NC(=O)Nc2ccccc2)n(-c2cccc(CNC(=O)CNS(C)(=O)=O)c2)n1 | 
9 | 68 nM | 332 nM | CC(C)(C)c1cc(NC(=O)Nc2ccccc2)n(-c2cccc(CNC(=O)CNC=O)c2)n1 | 
10 | 132 nM | 677 nM | Cc1nccn1CC(=O)NCc1cccc(-n2nc(C(C)(C)C)cc2NC(=O)Nc2ccccc2)c1 | 
11 | 231 nM | 536 nM | CC(C)(C)c1cc(NC(=O)Nc2ccccc2)n(-c2cccc(CNC(=O)Cn3ccnc3)c2)n1 | 
12 | 176 nM | 2300 nM | CC(C)(C)c1cc(NC(=O)Nc2ccccc2)n(-c2cccc(CNC(=O)CN)c2)n1 | 
13 | 37 nM | 393 nM | CC(C)(C)c1cc(NC(=O)Nc2ccccc2)n(-c2cccc(CNC(=O)CCC(=O)O)c2)n1 | 
14 | 39 nM | 3680 nM | CC(C)(CC(=O)NCc1cccc(-n2nc(C(C)(C)C)cc2NC(=O)Nc2ccccc2)c1)C(=O)O | 
15 | 30 nM | 1100 nM | CC(C)(C)c1cc(NC(=O)Nc2ccccc2)n(-c2cccc(CNC(=O)C3C[C@H]3C(=O)O)c2)n1 (stereo not given in full) | 
16 | 27.9 nM | 201 nM | Cc1ccn(CC(=O)NCc2cccc(-n3nc(C(C)(C)C)cc3NC(=O)Nc3ccccc3)c2)n1 | inhibition at 3 µM [3]: 18%; inhibition at 3 µM [4]: 5%; inhibition at 10 µM [5]: 3%; solubility kinetic [6]: 100 µM (≈ 48.6 µg/mL); inhibition at 3 µM [7]: 4%; inhibition at 3 µM [8]: 26%; Papp [9]: 4.8 ×10⁻⁶ cm/s
17 | 18 nM | 88 nM | CC(C)(C)c1cc(NC(=O)Nc2ccccc2)n(-c2cccc(CNC(=O)CNC(=O)c3ccco3)c2)n1 | 
18 | 38 nM | 243 nM | Cc1cc(C(=O)NCC(=O)NCc2cccc(-n3nc(C(C)(C)C)cc3NC(=O)Nc3ccccc3)c2)no1 | 
19 | 14 nM | 737 nM | CC(C)(C)c1cc(NC(=O)Nc2ccccc2)n(-c2cccc(CNC(=O)C3CC=CC[C@H]3C(=O)O)c2)n1 (stereo not given in full) | 
20 | 16 nM | 63 nM | CC(C)(C)c1cc(NC(=O)Nc2ccccc2)n(-c2cccc(CNC(=O)Cn3ccccc3=O)c2)n1 | inhibition at 3 µM [3]: 21%; inhibition at 3 µM [4]: 6%; inhibition at 10 µM [5]: 9%; solubility kinetic [6]: 50 µM (≈ 24.9 µg/mL); inhibition at 3 µM [7]: 4%; inhibition at 3 µM [8]: 30%; Papp [9]: 12.9 ×10⁻⁶ cm/s
21 | 715 nM | 4550 nM | CC(=O)NC1(C(=O)NCc2cccc(-n3nc(C(C)(C)C)cc3NC(=O)Nc3ccccc3)c2)CCCC1 | 
22 | 6 nM | 34 nM | CC(=O)NCC(=O)NCc1cccc(-n2nc(C(C)(C)C)cc2NC(=O)Nc2ccccc2)c1 | inhibition at 3 µM [3]: 2%; inhibition at 3 µM [4]: 0%; inhibition at 10 µM [5]: -11%; solubility kinetic [6]: > 200 µM; inhibition at 3 µM [7]: 5%; inhibition at 3 µM [8]: 0%; Papp [9]: 7.38 ×10⁻⁶ cm/s
23 | 68 nM | 296 nM | CC(C)(C)c1cc(NC(=O)Nc2ccccc2)n(-c2cccc(CNC(=O)CN3CCCC3=O)c2)n1 | 
24 | 48.8 nM | 135 nM | CC(C)(C)c1cc(NC(=O)Nc2ccccc2)n(-c2cccc(CNC(=O)Cn3cccn3)c2)n1 | 
25 | 57 nM | 3360 nM | CC(C)(C)c1cc(NC(=O)Nc2ccccc2)n(-c2cccc(CNC(=O)C3CCCC[C@H]3C(=O)O)c2)n1 (stereo not given in full) | 
26 | 176 nM | 287 nM | COC(=O)NCC(=O)NCc1cccc(-n2nc(C(C)(C)C)cc2NC(=O)Nc2ccccc2)c1 | 
27 | 2850 nM | > 16700 nM | CC(C)(C)c1cc(NC(=O)Nc2ccccc2)n(-c2cccc(CN)c2)n1 | 

Source: ChEMBL document CHEMBL1208762, “Enhanced selectivity profile of pyrazole-urea based DFG-out p38alpha inhibitors” (Bioorg Med Chem Lett, 2010)
